Laboratory results from ChEMBL document CHEMBL4689842, “EUbOPEN Chemogenomics Library wave 1” (2021).

Test system: Fibroblast
Assay: Multiplex assay against human fibroblast
Format: toxicity, cell-based
Procedure, shortened: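 On a CQ1 microscope at 37°C and 5% CO2, live cells were imaged after compound addition. They had been stained at seeding with Hoechst33342, BioTracker Green Microtubule Cytoskeleton Dye, MitoTracker Red and Annexin V Alexa Fluor 680. CellPathfinder machine-learning gating assigned cells to Hoechst high-intensity objects or normal cells, normal cells to healthy, pyknosed or fragmented nuclei, and pyknosed cells to mitotic or apoptotic. Tubulin, mitochondrial-mass and membrane-permeability phenotypes are per cents of healthy-nucleus cells.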

[1] = 12 h, 1 µM, compound concentration 1 uM, replicate 1
[2] = 12 h, 1 µM, compound concentration 1 uM, replicate 2
[3] = 12 h, 10 µM, compound concentration 10 uM, replicate 1
[4] = 12 h, 10 µM, compound concentration 10 uM, replicate 2
[5] = 24 h, 1 µM, compound concentration 1 uM, replicate 1
[6] = 24 h, 1 µM, compound concentration 1 uM, replicate 2
[7] = 24 h, 10 µM, compound concentration 10 uM, replicate 1
[8] = 24 h, 10 µM, compound concentration 10 uM, replicate 2
[9] = 48 h, 1 µM, compound concentration 1 uM, replicate 1
[10] = 48 h, 1 µM, compound concentration 1 uM, replicate 2
[11] = 48 h, 10 µM, compound concentration 10 uM, replicate 1
[12] = 48 h, 10 µM, compound concentration 10 uM, replicate 2

Question: Which results are given for `COc1cc(N2CCN(C)CC2)ccc1Nc1ncc2c(n1)N(C)c1ccccc1C(=O)N2C`?
Answer: Population Apoptotic (%) [1]: 58%; Population Fragmented Nuclei (%) [1]: 25%; Population Healthy Nuclei (%) [1]: 41%; Population Hoechst High Intensity Objects (%) [1]: 11%; Population Membrane Permeable-Phenotype (%) [1]: 14%; Population Mitochondria Different-Phenotype (%) [1]: 12%; Population Mitotic Cells (%) [1]: 41%; Population Normal (%) [1]: 88%; Population Pyknosed Nuclei (%) [1]: 32%; Population Tubulin-Different-Phenotype (%) [1]: 28%; Total Cell Count [1]: 135; Population Apoptotic (%) [2]: 40%; Population Fragmented Nuclei (%) [2]: 5%; Population Healthy Nuclei (%) [2]: 82%; Population Hoechst High Intensity Objects (%) [2]: 4%; Population Membrane Permeable-Phenotype (%) [2]: 9%; Population Mitochondria Different-Phenotype (%) [2]: 21%; Population Mitotic Cells (%) [2]: 60%; Population Normal (%) [2]: 95%; Population Pyknosed Nuclei (%) [2]: 12%; Population Tubulin-Different-Phenotype (%) [2]: 15%; Total Cell Count [2]: 104; Population Apoptotic (%) [3]: 65%; Population Fragmented Nuclei (%) [3]: 32%; Population Healthy Nuclei (%) [3]: 38%; Population Hoechst High Intensity Objects (%) [3]: 20%; Population Membrane Permeable-Phenotype (%) [3]: 17%; Population Mitochondria Different-Phenotype (%) [3]: 35%; Population Mitotic Cells (%) [3]: 34%; Population Normal (%) [3]: 79%; Population Pyknosed Nuclei (%) [3]: 28%; Population Tubulin-Different-Phenotype (%) [3]: 82%; Total Cell Count [3]: 127; Population Apoptotic (%) [4]: 66%; Population Fragmented Nuclei (%) [4]: 15%; Population Healthy Nuclei (%) [4]: 61%; Population Hoechst High Intensity Objects (%) [4]: 5%; Population Membrane Permeable-Phenotype (%) [4]: 21%; Population Mitochondria Different-Phenotype (%) [4]: 96%; Population Mitotic Cells (%) [4]: 33%; Population Normal (%) [4]: 94%; Population Pyknosed Nuclei (%) [4]: 23%; Population Tubulin-Different-Phenotype (%) [4]: 100%; Total Cell Count [4]: 42; Population Apoptotic (%) [5]: 60%; Population Fragmented Nuclei (%) [5]: 22%; Population Healthy Nuclei (%) [5]: 57%; Population Hoechst High Intensity Objects (%) [5]: 10%; Population Membrane Permeable-Phenotype (%) [5]: 17%; Population Mitochondria Different-Phenotype (%) [5]: 6%; Population Mitotic Cells (%) [5]: 39%; Population Normal (%) [5]: 89%; Population Pyknosed Nuclei (%) [5]: 19%; Population Tubulin-Different-Phenotype (%) [5]: 26%; Total Cell Count [5]: 159; Population Apoptotic (%) [6]: 50%; Population Fragmented Nuclei (%) [6]: 9%; Population Healthy Nuclei (%) [6]: 75%; Population Hoechst High Intensity Objects (%) [6]: 6%; Population Membrane Permeable-Phenotype (%) [6]: 6%; Population Mitochondria Different-Phenotype (%) [6]: 12%; Population Mitotic Cells (%) [6]: 50%; Population Normal (%) [6]: 93%; Population Pyknosed Nuclei (%) [6]: 14%; Population Tubulin-Different-Phenotype (%) [6]: 6%; Total Cell Count [6]: 101; Population Apoptotic (%) [7]: 60%; Population Fragmented Nuclei (%) [7]: 38%; Population Healthy Nuclei (%) [7]: 52%; Population Hoechst High Intensity Objects (%) [7]: 20%; Population Membrane Permeable-Phenotype (%) [7]: 5%; Population Mitochondria Different-Phenotype (%) [7]: 43%; Population Mitotic Cells (%) [7]: 40%; Population Normal (%) [7]: 79%; Population Pyknosed Nuclei (%) [7]: 9%; Population Tubulin-Different-Phenotype (%) [7]: 74%; Total Cell Count [7]: 140; Population Apoptotic (%) [8]: 76%; Population Fragmented Nuclei (%) [8]: 11%; Population Healthy Nuclei (%) [8]: 63%; Population Hoechst High Intensity Objects (%) [8]: 8%; Population Membrane Permeable-Phenotype (%) [8]: 30%; Population Mitochondria Different-Phenotype (%) [8]: 93%; Population Mitotic Cells (%) [8]: 23%; Population Normal (%) [8]: 91%; Population Pyknosed Nuclei (%) [8]: 25%; Population Tubulin-Different-Phenotype (%) [8]: 66%; Total Cell Count [8]: 44; Population Apoptotic (%) [9]: 54%; Population Fragmented Nuclei (%) [9]: 34%; Population Healthy Nuclei (%) [9]: 58%; Population Hoechst High Intensity Objects (%) [9]: 14%; Population Membrane Permeable-Phenotype (%) [9]: 19%; Population Mitochondria Different-Phenotype (%) [9]: 1%; Population Mitotic Cells (%) [9]: 45%; Population Normal (%) [9]: 85%; Population Pyknosed Nuclei (%) [9]: 7%; Population Tubulin-Different-Phenotype (%) [9]: 29%; Total Cell Count [9]: 176; Population Apoptotic (%) [10]: 100%; Population Fragmented Nuclei (%) [10]: 25%; Population Healthy Nuclei (%) [10]: 72%; Population Hoechst High Intensity Objects (%) [10]: 7%; Population Membrane Permeable-Phenotype (%) [10]: 10%; Population Mitotic Cells (%) [10]: 0%; Population Normal (%) [10]: 92%; Population Pyknosed Nuclei (%) [10]: 1%; Population Tubulin-Different-Phenotype (%) [10]: 28%; Total Cell Count [10]: 83; Population Apoptotic (%) [11]: 85%; Population Fragmented Nuclei (%) [11]: 49%; Population Healthy Nuclei (%) [11]: 45%; Population Hoechst High Intensity Objects (%) [11]: 28%; Population Membrane Permeable-Phenotype (%) [11]: 7%; Population Mitochondria Different-Phenotype (%) [11]: 12%; Population Mitotic Cells (%) [11]: 14%; Population Normal (%) [11]: 71%; Population Pyknosed Nuclei (%) [11]: 4%; Population Tubulin-Different-Phenotype (%) [11]: 44%; Total Cell Count [11]: 201; Population Apoptotic (%) [12]: 100%; Population Fragmented Nuclei (%) [12]: 39%; Population Healthy Nuclei (%) [12]: 58%; Population Hoechst High Intensity Objects (%) [12]: 18%; Population Membrane Permeable-Phenotype (%) [12]: 5%; Population Mitochondria Different-Phenotype (%) [12]: 8%; Population Mitotic Cells (%) [12]: 0%; Population Normal (%) [12]: 81%; Population Pyknosed Nuclei (%) [12]: 2%; Population Tubulin-Different-Phenotype (%) [12]: 62%; Total Cell Count [12]: 188
